Experimental data published in ChEMBL document CHEMBL4330094, “Potent Metabolic Sialylation Inhibitors Based on C-5-Modified Fluorinated Sialic Acids” (J Med Chem, 2019).
Active and inactive are the calls of the source. The calls are words filed in the database; no cut-off is given here.

Assays:
[1] = tested on: B16-F10; test: Effect on total cell surface glycosylation in mouse B16F10 cells assessed as inhibition of biotinylated WGA-lectin binding at 102.4 uM after 3 days by flow cytometry; assay type: cell-based; conditions: b16-f10, 72 h
In short: (§1)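 B16-F10 cells were exposed 3 days to 102.4 µM compound or DMSO. Staining used biotinylated lectins (AAL 5, PNA 5, GSL-I 1, LCA 1, PHA-L 1, PSA 1, SJA 1, WGA 1 µg/ml) in carbo-free blocking buffer with 1 mM CaCl and 1 mM MgCl for 45-60 min at 4 °C, then streptavidin-PE for 20 min at 4 °C. Flow cytometry read-out was MFI, mean ± SEM from two independent experiments.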

[2] = tested on: B16-F10; test: Effect on total cell surface glycosylation in mouse B16F10 cells assessed as inhibition of biotinylated GSL1-lectin binding at 102.4 uM after 3 days by flow cytometry; assay type: cell-based; conditions: b16-f10, 72 h; in short: as §1
[3] = tested on: B16-F10; test: Inhibition of sialyltransferase in mouse B16-F10 cells assessed as recovery time for sialylation at 51.2 uM pretreated for 3 days followed by washing and re-seeding and measured after 6 days by biotinylated MAL2 lectin-based flow cytometry; assay type: cell-based
In short: (§2)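 B16-F10 cells were pretreated 3 days with 25.6 or 51.2 µM compound or DMSO, washed, reseeded, and sampled daily for 6 days. They were stained with biotinylated MALII (5 µg/ml, 45-60 min, 4 °C) plus streptavidin-PE. Flow cytometry MFI was normalized to control as % lectin binding.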

[4] = tested on: B16-F10; test: Effect on total cell surface glycosylation in mouse B16F10 cells assessed as inhibition of biotinylated LCA-lectin binding at 102.4 uM after 3 days by flow cytometry; assay type: cell-based; conditions: b16-f10, 72 h; in short: as §1
[5] = tested on: B16-F10; test: Cytotoxicity against mouse B16F10 cells assessed as reduction in metabolic activity at 204.8 uM after 3 days by MTT assay; assay type: ADME, cell-based; conditions: b16-f10, 72 h
[6] = tested on: B16-F10; test: Effect on total cell surface glycosylation in mouse B16F10 cells assessed as inhibition of biotinylated AAL-lectin binding at 102.4 uM after 3 days by flow cytometry; assay type: cell-based; conditions: b16-f10, 72 h; in short: as §1
[7] = Inhibition of sialyltransferase in mouse B16F10 cells assessed as decrease in lectin binding after 3 days by biotinylated MAL2 lectin and streptavidin-PE based flow cytometry; assay type: cell-based
In short: (§3)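 Each cell line was incubated 3 days with increasing compound concentrations or equivalent DMSO. Cells were stained with biotinylated MALII (5 µg/ml) in carbo-free blocking buffer with 1 mM CaCl/MgCl for 45-60 min at 4 °C, washed in PBS/1% BSA/0.02% azide, then stained with streptavidin-PE for 20 min at 4 °C. For flow cytometry, MFI was normalized to control as % lectin binding.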

[8] = tested on: B16-F10; test: Relative inhibitory potency, ratio of SiaFAc to compound EC50 for inhibition of sialyltransferase in mouse B16-F10 cells; assay type: cell-based
[9] = Inhibition of sialyltransferase in human HeLa cells assessed as decrease in lectin binding after 3 days by biotinylated MAL2 lectin and streptavidin-PE based flow cytometry; assay type: cell-based; in short: as §3
[10] = Inhibition of sialyltransferase in mouse 9464D cells assessed as decrease in lectin binding after 3 days by biotinylated MAL2 lectin and streptavidin-PE based flow cytometry; assay type: cell-based; in short: as §3
[11] = Inhibition of sialyltransferase in HEK293 cells assessed as decrease in lectin binding after 3 days by biotinylated MAL2 lectin and streptavidin-PE based flow cytometry; assay type: cell-based, Homo sapiens; in short: as §3
[12] = tested on: B16-F10; test: Effect on total cell surface glycosylation in mouse B16F10 cells assessed as inhibition of biotinylated PNA lectin binding at 102.4 uM after 3 days by flow cytometry; assay type: cell-based; conditions: b16-f10, 72 h; in short: as §1
[13] = Inhibition of sialyltransferase in human THP1 cells assessed as decrease in lectin binding after 3 days by biotinylated MAL2 lectin and streptavidin-PE based flow cytometry; assay type: cell-based; in short: as §3
[14] = tested on: B16-F10; test: Effect on total cell surface glycosylation in mouse B16F10 cells assessed as inhibition of biotinylated SJA-lectin binding at 102.4 uM after 3 days by flow cytometry; assay type: cell-based; conditions: b16-f10, 72 h; in short: as §1
[15] = Inhibition of sialyltransferase in mouse EL4 cells assessed as decrease in lectin binding after 3 days by biotinylated MAL2 lectin and streptavidin-PE based flow cytometry; assay type: cell-based; in short: as §3
[16] = tested on: B16-F10; test: Effect on total cell surface glycosylation in mouse B16F10 cells assessed as inhibition of biotinylated PHA-L lectin binding at 102.4 uM after 3 days by flow cytometry; assay type: cell-based; conditions: b16-f10, 72 h; in short: as §1
[17] = tested on: B16-F10; test: Cytotoxicity against mouse B16F10 cells assessed as reduction in metabolic activity at <51.2 uM after 3 days by MTT assay; assay type: ADME, cell-based; conditions: b16-f10, 72 h
[18] = tested on: B16-F10; test: Effect on total cell surface glycosylation in mouse B16F10 cells assessed as inhibition of biotinylated PSA-lectin binding at 102.4 uM after 3 days by flow cytometry; assay type: cell-based; conditions: b16-f10, 72 h; in short: as §1
[19] = tested on: B16-F10; test: Inhibition of sialyltransferase in mouse B16-F10 cells assessed as recovery time for sialylation at 25.6 uM pretreated for 3 days followed by washing and re-seeding and measured after 6 days by biotinylated MAL2 lectin-based flow cytometry; assay type: cell-based; in short: as §2

Compound	EC50 [7] [µM]	EC50 [9] [µM]	EC50 [10] [µM]	EC50 [11] [µM]	EC50 [13] [µM]	EC50 [15] [µM]	Activity [1]	Activity [2]	TIME [3] [h]	Activity [4]	Activity [5]	Activity [6]	Ratio EC50 [8]	Activity [12]	Activity [14]	Activity [16]	Activity [17]	Activity [18]	sialylation recovery time [19]
COC(=O)C1(OC(C)=O)O[C@@H]([C@H](OC(C)=O)[C@@H](COC(C)=O)OC(C)=O)[C@H](NC(=O)C(F)(F)F)[C@@H](OC(C)=O)[C@H]1F (some centres not stated)	14.3	25.5	46.5	42.8	3.3	> 102	Non-Toxic	Non-Toxic	48 to 72	Non-Toxic	Non-Toxic	Non-Toxic	2	Non-Toxic	Non-Toxic	Non-Toxic	Non-Toxic	Non-Toxic	Active
COC(=O)C1(OC(C)=O)O[C@@H]([C@H](OC(C)=O)[C@@H](COC(C)=O)OC(C)=O)[C@H](NC(=O)CN=[N+]=[N-])[C@@H](OC(C)=O)[C@H]1F (some centres not stated)	19.9	80.6	> 102	45.6	10.9	> 102	Non-Toxic	Non-Toxic	48 to 72	Non-Toxic	Non-Toxic	Non-Toxic	1	Non-Toxic	Non-Toxic	Non-Toxic	Non-Toxic	Non-Toxic	Active
COC(=O)C1(OC(C)=O)O[C@@H]([C@H](OC(C)=O)[C@@H](COC(C)=O)OC(C)=O)[C@H](NC(=O)CCl)[C@@H](OC(C)=O)[C@H]1F (some centres not stated)	18								48 to 72				1						
COCCOC(=O)N[C@H]1[C@H]([C@H](OC(C)=O)[C@@H](COC(C)=O)OC(C)=O)OC(OC(C)=O)(C(=O)OC)[C@H](F)[C@@H]1OC(C)=O (some centres not stated)	25.5					≥ 50							1						
COC(=O)C1(OC(C)=O)O[C@@H]([C@H](OC(C)=O)[C@@H](COC(C)=O)OC(C)=O)[C@H](NC(=O)OCc2ccccc2)[C@@H](OC(C)=O)[C@H]1F (some centres not stated)	14.5												2						
CCCCOC(=O)N[C@H]1[C@H]([C@H](OC(C)=O)[C@@H](COC(C)=O)OC(C)=O)OC(OC(C)=O)(C(=O)OC)[C@H](F)[C@@H]1OC(C)=O (some centres not stated)	7.45												4						
COC(=O)C1(OC(C)=O)O[C@@H]([C@H](OC(C)=O)[C@@H](COC(C)=O)OC(C)=O)[C@H](NC(=O)COC(C)=O)[C@@H](OC(C)=O)[C@H]1F (some centres not stated)	4.98	16.6	> 102	53.6	4.24	> 102	Non-Toxic	Non-Toxic	48 to 72	Non-Toxic	Non-Toxic	Non-Toxic	5	Non-Toxic	Non-Toxic	Non-Toxic	Non-Toxic	Non-Toxic	Active

More lines, in order of falling EC50 [7], values ahead:

EC50 [7] [µM]	EC50 [9] [µM]	EC50 [10] [µM]	EC50 [11] [µM]	EC50 [13] [µM]	EC50 [15] [µM]	Compound	Activity [1]	Activity [2]	TIME [3] [h]	Activity [4]	Activity [5]	Activity [6]	Ratio EC50 [8]	Activity [12]	Activity [14]	Activity [16]	Activity [17]	Activity [18]	sialylation recovery time [19]
4.89	6.33	18.3	3.31	1.98	59.2	COC(=O)N[C@H]1[C@H]([C@H](OC(C)=O)[C@@H](COC(C)=O)OC(C)=O)OC(OC(C)=O)(C(=O)OC)[C@H](F)[C@@H]1OC(C)=O (some centres not stated)	Non-Toxic	Non-Toxic	120 to 144	Non-Toxic	Non-Toxic	Non-Toxic	5	Non-Toxic	Non-Toxic	Non-Toxic	Non-Toxic	Non-Toxic	Active
3.83						COC(=O)C1(OC(C)=O)O[C@@H]([C@H](OC(C)=O)[C@@H](COC(C)=O)OC(C)=O)[C@H](NC(=O)OCC(Cl)(Cl)Cl)[C@@H](OC(C)=O)[C@H]1F (some centres not stated)							7						
3.48	12.8	36.5	10.4	1.28	54.6	COC(=O)C1(OC(C)=O)O[C@@H]([C@H](OC(C)=O)[C@@H](COC(C)=O)OC(C)=O)[C@H](NC(=O)OC(C)(C)C)[C@@H](OC(C)=O)[C@H]1F (some centres not stated)	Non-Toxic	Non-Toxic	120 to 144	Non-Toxic	Non-Toxic	Non-Toxic	8	Non-Toxic	Non-Toxic	Non-Toxic	Non-Toxic	Non-Toxic	Active
3.33	5.15	24.4	11.4	0.5	51.8	COC(=O)C1(OC(C)=O)O[C@@H]([C@H](OC(C)=O)[C@@H](COC(C)=O)OC(C)=O)[C@H](NC(=O)OCC(C)C)[C@@H](OC(C)=O)[C@H]1F (some centres not stated)	Non-Toxic	Non-Toxic	120 to 144	Non-Toxic	Non-Toxic	Non-Toxic	8	Non-Toxic	Non-Toxic	Non-Toxic	Non-Toxic	Non-Toxic	Active
1.39	1.77	6.91	1.83	0.41	39.9	C=CCOC(=O)N[C@H]1[C@H]([C@H](OC(C)=O)[C@@H](COC(C)=O)OC(C)=O)OC(OC(C)=O)(C(=O)OC)[C@H](F)[C@@H]1OC(C)=O (some centres not stated)	Non-Toxic	Non-Toxic	120 to 144	Non-Toxic	Non-Toxic	Non-Toxic	19	Non-Toxic	Non-Toxic	Non-Toxic	Non-Toxic	Non-Toxic	Active
1.25						COC(=O)C1(OC(C)=O)O[C@@H]([C@H](OC(C)=O)[C@@H](COC(C)=O)OC(C)=O)[C@H](NC(=O)OCCF)[C@@H](OC(C)=O)[C@H]1F (some centres not stated)							21						
